Counter-ions that a name gives are not always drawn. Like-named read-outs stand apart in the source and are kept apart here. Values belong to the molecule of their own block, whether it stands above or below them.
Experiments:
[1] = assay type: in vivo, human
[2] = tested on: R5X4 dual-tropic HIV-1 (strain 89.6); assay type: cell-based; settings: seven days, n=4
HIV-infected CD4 T cells = assay type: cell-based, human; settings: 1μg/ml drug, seven days, n=4
[3] = set-up: species or system rhesus macaques; settings: rhesus monkey, in vivo, sc
[4] = tested on: R5X4 dual-tropic HIV-1 (strain 89.6); assay type: cell-based; settings: 0.1-1μg/ml TDF, seven days, n=6
[5] = tested on: R5X4 dual-tropic HIV-1 (strain 89.6); assay type: cell-based; settings: 0.1-1μg/ml TDF, n=5
Outline: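 Infected CD4 T cells (5×10^5; anti-CD3/IL2-activated, MOI 0.1) were placed in 0.4μm-pore transwells above mature adipocytes in adipocyte maintenance medium. Drug was added to the lower wells just before, with 100ng/ml IL-2, for 6-7 days. Read-out was supernatant p24 by ELISA, reported as percent change relative to untreated. Singlet wells; experiments repeated with different donor cells; mean±sem.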

[6] = tested on: R5X4 dual-tropic HIV-1 (strain 89.6); assay type: cell-based; settings: 0.1-1μg/ml TDF, seven days, n=6; remark: listed apart in the source
[7] = tested on: R5X4 dual-tropic HIV-1 (strain 89.6); assay type: cell-based; settings: 1μg/ml drug, seven days, n=3
Outline: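 Anti-CD3 (1μg/ml plate-bound) plus IL2 (100ng/ml) stimulated CD4 T cells for 48 hrs at 37°C/5%CO2. Cells were infected at MOI 0.1 for 48 hrs with IL2, then 5×10^5 were seeded directly onto mature adipocytes differentiated from 5×10^4 preadipocytes/well. Co-culture ran seven days with IL-2 and drug. Read-out was intracellular p24 by flow cytometry (clone KC57) after viability dye; singlet wells per condition.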

[8] = direct contact co-culture with adipocytes

concentration in serum ([1]; human, in vivo): 37 ng/mL
intracellular concentration in tissues examined (tissue not specified) ([1]; human, in vivo): undetectable
intracellular concentration in visceral AT-SVF cells ([1]; human, in vivo): undetectable
Structure (SMILES): Nc1ccn([C@@H]2CS[C@H](COP(=O)(O)OP(=O)(O)OP(=O)(O)O)O2)c(=O)n1 [3TC-TP]

intracellular concentration in PBMC ([1]; Pt.05): undetectable
intracellular concentration in subcutaneous AT-SVF cells ([1]; Pt.05): 339 fmol/million cells
Structure (SMILES): COc1cc2c(cc1Cc1cccc(Cl)c1F)c(=O)c(C(=O)O)cn2[C@H](CO)C(C)C [elvitegravir]

Structure (SMILES): CC(C)OC(=O)[C@H](C)N[P@](=O)(CO[C@H](C)Cn1cnc2c(N)ncnc21)Oc1ccccc1 [TAF, tenofovir alafenamide]
reduced HIV replication (intracellular p24) ([2]; 0.1-1μg/ml TAF, in the presence of adipocytes): 1-64%
reduced HIV replication (intracellular p24) ([2]; 0.1-1μg/ml TAF, medium alone): 40-98%
CD69+p24+ expression (HIV-infected CD4 T cells; co-culture with adipocytes): 8-12%
CD69+p24+ expression (HIV-infected CD4 T cells; medium alone): < 2%

concentration in serum ([1]; human, in vivo): 246 ng/mL
intracellular concentration in PBMC ([1]; human, in vivo): 633 fmol/million cells
intracellular concentration in tissues examined (tissue not specified) ([1]; human, in vivo): undetectable
intracellular concentration in subcutaneous AT-SVF cells ([1]; human, in vivo, sc): 724 fmol/million cells
intracellular concentration in subcutaneous adipocytes ([1]; human, in vivo, sc): 7 fmol/million cells
intracellular concentration in PBMC [3]: 80-770 fmol/million cells
intracellular concentration in lysates of AT-SVF fractions [3]: undetectable
intracellular concentration in lysates of adipocyte fractions [3]: undetectable
Structure (SMILES): C[C@@H](Cn1cnc2c(N)ncnc21)OCP(=O)(O)OP(=O)(O)OP(=O)(O)O [TFV-DP]

intracellular concentration in tissues examined (tissue not specified) ([1]; Pt.07): undetectable
Structure (SMILES): COC(=O)N[C@H](C(=O)N[C@@H](Cc1ccccc1)[C@@H](O)CN(Cc1ccc(-c2ccccn2)cc1)NC(=O)[C@@H](NC(=O)OC)C(C)(C)C)C(C)(C)C [atazanavir]

intracellular concentration in visceral adipocytes ([1]; Pt.06): 139 fmol/million cells
Structure (SMILES): Cc1ccnc2c1NC(=O)c1cccnc1N2C1CC1 [nevirapine]

Structure (SMILES): CC(C)OC(=O)OCOP(=O)(CO[C@H](C)Cn1cnc2c(N)ncnc21)OCOC(=O)OC(C)C [TDF, tenofovir disoproxil fumarate]
effect of preadipocytes on antiviral activity [4]: neither preadipocytes or Caco-2 cells significantly affected
reduced HIV replication (extracellular p24 by ELISA) ([5]; in the presence of adipocytes): 4-41%
reduced HIV replication (extracellular p24 by ELISA) ([5]; medium alone): 57-85%
reduced HIV replication (intracellular p24) ([2]; 0.5-2μg/ml TDF, in the presence of adipocytes): 15-38%
reduced HIV replication (intracellular p24) ([2]; 0.5-2μg/ml TDF, medium alone): 60-95%
effect of Caco-2 cells on antiviral activity [6]: neither preadipocytes or Caco-2 cells significantly affected
CD69+p24+ expression (HIV-infected CD4 T cells; co-culture with adipocytes): 8-12%
CD69+p24+ expression (HIV-infected CD4 T cells; medium alone): < 2%
HIV production (p24+) [7, 8]: 55-60%
HIV production (p24+) ([7]; medium alone): 15-16 % p24+

Structure (SMILES): C[C@H](Cn1cnc2c(N)ncnc21)OCP(=O)(O)O [tenofovir]
reduced HIV replication (intracellular p24) ([2]; 1-5μg/ml tenofovir, in the presence of adipocytes): 5-43%
reduced HIV replication (intracellular p24) ([2]; 1-5μg/ml tenofovir, medium alone): 65-91%
CD69+p24+ expression (HIV-infected CD4 T cells; co-culture with adipocytes): 8-12%
CD69+p24+ expression (HIV-infected CD4 T cells; medium alone): < 2%
HIV production (p24+) [7, 8]: 55-60%
HIV production (p24+) ([7]; medium alone): 15-16 % p24+

intracellular concentration in lymph node cells ([1]; Pt.06): undetectable
intracellular concentration in visceral adipocytes ([1]; Pt.06): undetectable
Structure (SMILES): Nc1nc(NC2CC2)c2ncn([C@H]3C=C[C@@H](CO)C3)c2n1 [abacavir]

concentration in serum ([1]; human, in vivo): 2,687 ng/ml
intracellular concentration in PBMC ([1]; human, in vivo): 14,682 fmol/million cells
intracellular concentration in lymph node cells ([1]; human, in vivo): 1,053 fmol/million cells
intracellular concentration in tissues examined (tissue not specified) ([1]; human, in vivo): undetectable
intracellular concentration in subcutaneous AT-SVF cells ([1]; human, in vivo, sc): 4,459 fmol/million cells
intracellular concentration in subcutaneous adipocytes ([1]; human, in vivo, sc): 11 fmol/million cells
intracellular concentration in PBMC [3]: 700-1,400 fmol/million cells
intracellular concentration in lysates of AT-SVF fractions [3]: undetectable
intracellular concentration in lysates of adipocyte fractions [3]: undetectable
Structure (SMILES): Nc1nc(=O)n([C@@H]2CS[C@H](COP(=O)(O)OP(=O)(O)OP(=O)(O)O)O2)cc1F [FTC-TP]

intracellular concentration in tissues examined (tissue not specified) ([1]; human, in vivo): undetectable
intracellular concentration in visceral AT-SVF cells ([1]; human, in vivo): undetectable
Structure (SMILES): Nc1nc(=O)c2ncn([C@H]3C=C[C@@H](COP(=O)(O)OP(=O)(O)OP(=O)(O)O)C3)c2[nH]1 [CBV-TP]

intracellular concentration in visceral AT-SVF cells ([1]; Pt.01): undetectable
intracellular concentration in lymph node cells ([1]; Pt.03): 793 fmol/million cells
intracellular concentration in subcutaneous AT-SVF cells ([1]; Pt.03): 129 fmol/million cells
intracellular concentration in subcutaneous adipocytes ([1]; Pt.03): 151 fmol/million cells
intracellular concentration in lymph node cells ([1]; Pt.04): 749 fmol/million cells
intracellular concentration in subcutaneous AT-SVF cells ([1]; Pt.04): 1,439 fmol/million cells
intracellular concentration in subcutaneous adipocytes ([1]; Pt.04): 382 fmol/million cells
intracellular concentration in subcutaneous AT-SVF cells ([1]; Pt.07): 4 fmol/million cells
concentration in serum ([1]; Pt.08): 1,324 ng/ml
intracellular concentration in PBMC ([1]; Pt.08): 46 fmol/million cells
intracellular concentration in lymph node cells ([1]; Pt.08): 17 fmol/million cells
intracellular concentration in subcutaneous AT-SVF cells ([1]; Pt.08): 449 fmol/million cells
intracellular concentration in subcutaneous adipocytes ([1]; Pt.08): 363 fmol/million cells
Structure (SMILES): C[C@@H]1CCO[C@H]2Cn3cc(C(=O)NCc4ccc(F)cc4F)c(=O)c(O)c3C(=O)N12 [dolutegravir]

intracellular concentration in tissues examined (tissue not specified) ([1]; Pt.07): undetectable
Structure (SMILES): CC(C)c1nc(CN(C)C(=O)N[C@H](C(=O)N[C@@H](Cc2ccccc2)C[C@H](O)[C@H](Cc2ccccc2)NC(=O)OCc2cncs2)C(C)C)cs1 [ritonavir]
